Reference: ChEMBL document CHEMBL1821582, “SAR analysis of innovative selective small molecule antagonists of sphingosine-1-phosphate 4 (S1P₄) receptor” (Bioorg Med Chem Lett, 2011)
One block for each molecule: values may come before it. Active and inactive are the calls of the source. The rule behind the calls is not given here.

Key:
[1] = target: T1, Sphingosine 1-phosphate receptor 4 (Homo sapiens) (UniProt O95977); experiment: Antagonist activity at human S1P4 receptor expressed in EDG6-bla U2OS cells coexpressing human endothelial differentiation gene 6 linked to GAL4-VP16 assessed as beta-lactamase expression at 25 uM by FRET assay; format: functional, cell-based
T1 sequence (whole entry): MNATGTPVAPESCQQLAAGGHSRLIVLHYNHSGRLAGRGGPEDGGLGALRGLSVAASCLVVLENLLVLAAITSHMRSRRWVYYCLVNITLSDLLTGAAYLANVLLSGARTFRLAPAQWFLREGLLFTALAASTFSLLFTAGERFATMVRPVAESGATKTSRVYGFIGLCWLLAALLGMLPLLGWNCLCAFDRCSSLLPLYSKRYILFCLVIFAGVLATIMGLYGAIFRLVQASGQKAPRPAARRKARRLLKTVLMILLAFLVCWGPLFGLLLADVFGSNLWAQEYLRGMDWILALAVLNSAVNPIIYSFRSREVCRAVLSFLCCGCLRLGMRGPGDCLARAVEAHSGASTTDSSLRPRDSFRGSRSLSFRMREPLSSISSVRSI
Outline: (§1)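 Human EDG6 (S1P4) Tango assay in U2OS cells: the receptor is fused via a TEV protease site to a GAL4-VP16 transcription factor, with a co-expressed beta-arrestin/TEV protease fusion. Read-out is a beta-lactamase reporter driven by a UAS response element. Compounds were tested up to 25 μM, with percentage inhibition at 25 μM; values are the mean of n = 3 determinations.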

[2] = target: T2, Sphingosine 1-phosphate receptor 1 (Homo sapiens, UniProt P21453); experiment: Antagonist activity at S1P1 receptor; format: functional
[3] = target: T3, Sphingosine 1-phosphate receptor 3 (Homo sapiens, UniProt Q99500); experiment: Antagonist activity at S1P3 receptor; format: functional
[4] = target: T4, Sphingosine 1-phosphate receptor 4 (Homo sapiens, UniProt O95977); experiment: Antagonist activity at human S1P4 receptor expressed in EDG6-bla U2OS cells coexpressing human endothelial differentiation gene 6 linked to GAL4-VP16 assessed as beta-lactamase expression by FRET assay; format: functional, cell-based; outline: as §1
T4 sequence (O95977 whole entry): T1 sequence (whole entry)

[5] = target: T5, Sphingosine 1-phosphate receptor 2 (Homo sapiens, UniProt O95136); experiment: Inhibition of S1P2 receptor; details: concentration not given here
[6] = target: T6, Sphingosine 1-phosphate receptor 5 (Homo sapiens, UniProt Q9H228); experiment: Inhibition of S1P5 receptor at 25 uM
[7] = target: T2, Sphingosine 1-phosphate receptor 1; experiment: Antagonist activity at S1P1 receptor upto 25 uM; format: functional
[8] = target: T5, Sphingosine 1-phosphate receptor 2; experiment: Antagonist activity at S1P2 receptor; format: functional
[9] = target: T3, Sphingosine 1-phosphate receptor 3; experiment: Inhibition of S1P3 receptor at 25 uM
[10] = target: T2, Sphingosine 1-phosphate receptor 1; experiment: Inhibition of S1P1 receptor at 25 uM
[11] = target: T5, Sphingosine 1-phosphate receptor 2; experiment: Inhibition of S1P2 receptor at 25 uM
[12] = target: T6, Sphingosine 1-phosphate receptor 5; experiment: Antagonist activity at S1P5 receptor; format: functional

T5 sequence (O95136 whole entry): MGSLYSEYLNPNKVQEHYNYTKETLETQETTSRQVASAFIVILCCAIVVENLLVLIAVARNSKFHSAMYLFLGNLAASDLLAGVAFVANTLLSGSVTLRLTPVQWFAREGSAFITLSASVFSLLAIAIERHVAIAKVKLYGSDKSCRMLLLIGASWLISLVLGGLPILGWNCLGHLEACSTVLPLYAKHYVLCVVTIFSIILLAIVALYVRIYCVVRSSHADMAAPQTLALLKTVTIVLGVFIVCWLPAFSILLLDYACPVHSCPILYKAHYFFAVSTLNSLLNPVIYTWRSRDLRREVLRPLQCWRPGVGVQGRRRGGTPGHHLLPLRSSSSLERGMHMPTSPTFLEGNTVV
T6 sequence (Q9H228 whole entry): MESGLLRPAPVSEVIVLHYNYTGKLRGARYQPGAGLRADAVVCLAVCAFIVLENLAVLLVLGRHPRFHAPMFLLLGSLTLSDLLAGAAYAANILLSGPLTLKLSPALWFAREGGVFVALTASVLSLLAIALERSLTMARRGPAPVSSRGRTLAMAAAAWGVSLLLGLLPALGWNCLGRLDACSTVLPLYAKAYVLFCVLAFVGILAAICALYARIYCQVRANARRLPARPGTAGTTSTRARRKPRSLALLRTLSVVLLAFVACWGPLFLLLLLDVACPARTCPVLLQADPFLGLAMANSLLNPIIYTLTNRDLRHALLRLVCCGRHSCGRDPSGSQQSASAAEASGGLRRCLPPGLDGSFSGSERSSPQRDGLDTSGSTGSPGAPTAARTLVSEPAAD
T2 sequence (P21453 whole entry): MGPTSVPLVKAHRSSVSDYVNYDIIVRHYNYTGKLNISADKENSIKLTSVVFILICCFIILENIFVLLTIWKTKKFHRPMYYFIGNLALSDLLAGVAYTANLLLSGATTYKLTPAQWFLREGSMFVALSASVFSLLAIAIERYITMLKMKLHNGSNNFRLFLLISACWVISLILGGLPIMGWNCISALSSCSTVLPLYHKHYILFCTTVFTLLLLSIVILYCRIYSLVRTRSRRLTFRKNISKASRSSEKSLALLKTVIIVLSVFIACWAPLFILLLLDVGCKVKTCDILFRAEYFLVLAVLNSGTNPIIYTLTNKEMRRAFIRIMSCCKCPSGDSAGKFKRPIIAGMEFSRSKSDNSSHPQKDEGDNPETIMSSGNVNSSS
T3 sequence (Q99500 whole entry, the tested form may be a part): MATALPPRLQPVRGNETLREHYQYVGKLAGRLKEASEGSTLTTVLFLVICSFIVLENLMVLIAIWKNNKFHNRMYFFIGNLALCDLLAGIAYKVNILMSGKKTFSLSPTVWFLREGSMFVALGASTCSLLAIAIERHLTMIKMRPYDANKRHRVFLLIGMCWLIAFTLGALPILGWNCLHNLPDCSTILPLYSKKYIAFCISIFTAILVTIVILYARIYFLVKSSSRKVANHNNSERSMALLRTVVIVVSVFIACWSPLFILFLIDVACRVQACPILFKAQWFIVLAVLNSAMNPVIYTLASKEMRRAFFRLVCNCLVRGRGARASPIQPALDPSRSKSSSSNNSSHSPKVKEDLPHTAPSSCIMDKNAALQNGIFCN

Activity [1]: inactive
Compound: Cc1cccc(C)c1NC(=O)c1cccc(-c2cc(Cl)ccc2Cl)n1

IC50 [2]: > 20 µM
IC50 [3]: > 20 µM
Compound: Cc1cccc(C)c1NC(=O)c1ccc(-c2cc(Cl)ccc2Cl)o1

IC50 [4]: 0.911 µM
Compound: Cc1ccc(C)c(-c2oc(C(=O)Nc3c(C)cccc3C)cc2C)c1

IC50 [4]: 2.4 µM
Compound: Cc1ccc(C)c(-c2cc(C(=O)Nc3c(C)cccc3C)ccc2C)c1

IC50 [4]: 6.3 µM
Compound: Cc1ccc(C)c(-c2ccc(C(=O)Nc3c(C)cccc3C)n2C)c1

inhibition [5]: 40%
inhibition [6]: 30%
IC50 [4]: 0.059 µM
Activity [7]: inactive
IC50 [8]: 1.1 µM
inhibition [9]: 35%
Compound: Cc1ccc(C)c(-c2ccc(C(=O)Nc3c(C)cccc3C)s2)c1

Activity [1]: inactive
Compound: CCc1cccc(C)c1NC(=O)c1nnc(-c2cc(Cl)ccc2Cl)o1

inhibition [6]: 40%
IC50 [4]: 0.075 µM
inhibition [9]: 40%
inhibition [10]: 30%
inhibition [11]: 25%
Compound: Cc1ccc(C)c(-c2cccc(C(=O)Nc3c(C)cccc3C)c2)c1

IC50 [4]: 0.233 µM
Compound: Cc1ccc(C)c(-c2cc(C(=O)Nc3c(C)cccc3C)co2)c1

IC50 [4]: 0.211 µM
Compound: Cc1ccc(C)c(-c2coc(C(=O)Nc3c(C)cccc3C)c2)c1

IC50 [12]: > 20 µM
IC50 [2]: > 20 µM
IC50 [3]: > 20 µM
Compound: Cc1ccc(C)c(-c2ccc(C(=O)Nc3c(C)cccc3C)o2)c1

Activity [1]: inactive
Compound: Cc1cccc(C)c1NCc1ccc(-c2cc(Cl)ccc2Cl)o1

IC50 [4]: 0.173 µM
Compound: Cc1ccc(C)c(-c2cc(C)c(C(=O)Nc3c(C)cccc3C)o2)c1
